Reference: ChEMBL document CHEMBL5715947 (Blood Cancer J, 2011)
Active and inactive are the calls of the source. The rule behind the calls is not given here.

What was measured:
[1] = test system: Receptor-type tyrosine-protein kinase FLT3 (Homo sapiens), P36888 [UNDEFINED MUTATION]; assay: Inhibition of FLT3-ITD mutant in human MV4-11 cells assessed as reduction in phosphorylated FLT3 protein expression up to 1000 nM incubated for 3 hrs by Western blot analysis; format: cell-based
MV4-11 [2] = assay: Down regulation of JAK2 protein expression level in human MV4-11 cells harboring FLT3-ITD mutant at 5 nM after 24 hrs by Western blot analysis; format: functional, cell-based
[3] = Selectivity ratio of IC50 for antiproliferative activity against human linifanib-resistant MV4-11 cells harboring FLT3-ITD mutant to IC50 for antiproliferative activity against human MV4-11 cells harboring FLT3-ITD mutant; format: functional
Method in brief: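 Linifanib-resistant MV4-11 (MV4-11-R) and parental MV4-11 (MV4-11-P) cells, 2000–6000 cells/well, dosed on the seeding day in triplicate for 48 h, with final DMSO 0.1%. Viability was read by CellTiter-Glo luminescence. IC50 for each line came from dose-response curves, and the ratio is the resistant-line IC50 divided by the parental IC50.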

MV4-11 [4] = assay: Synergistic antiproliferative activity against human MV4-11 cells harboring FLT3-ITD mutant assessed as combination index at ED50 concentration incubated for 48 hrs in presence of JAKi-1 by CellTiter-Glo assay; format: functional
Method in brief: (§1)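 Two drugs combined at a constant ratio based on each one's individual IC50. […] Cells seeded 2000–6000/well and treated the same day in triplicate for 48 h. Viability read by CellTiter-Glo. Synergy from dose-response data of the combination. Final DMSO 0.1%.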

MV4-11 [5] = assay: Synergistic antiproliferative activity against human MV4-11 cells harboring FLT3-ITD mutant assessed as combination index at ED90 concentration incubated for 48 hrs in presence of JAKi-1 by CellTiter-Glo assay; format: functional; method in brief: as §1
[6] = test system: Receptor-type tyrosine-protein kinase FLT3 (Homo sapiens), P36888 [UNDEFINED MUTATION]; conditions: MV4-11, dose 5.0 nM, time 24.0 hrs
[7] = Toxicity in BALB/c nude mouse xenografted with human MV4-11 cells harboring FLT-3 ITD mutant assessed as change in body weight at 25 to 100 mg/kg, po administered daily for 21 days; format: organism-based; conditions: in vivo, 504 h, dose 25-100 mg/kg, time 21 day
MV4-11 [8] = assay: Down regulation of JAK2 protein expression level in human MV4-11 cells harboring FLT3-ITD mutant at 18 nM after 24 hrs by Western blot analysis; format: functional, cell-based

Chain of Receptor-type tyrosine-protein kinase FLT3 (Homo sapiens), P36888 [UNDEFINED MUTATION] (P36888 whole entry, looked up, change not shown): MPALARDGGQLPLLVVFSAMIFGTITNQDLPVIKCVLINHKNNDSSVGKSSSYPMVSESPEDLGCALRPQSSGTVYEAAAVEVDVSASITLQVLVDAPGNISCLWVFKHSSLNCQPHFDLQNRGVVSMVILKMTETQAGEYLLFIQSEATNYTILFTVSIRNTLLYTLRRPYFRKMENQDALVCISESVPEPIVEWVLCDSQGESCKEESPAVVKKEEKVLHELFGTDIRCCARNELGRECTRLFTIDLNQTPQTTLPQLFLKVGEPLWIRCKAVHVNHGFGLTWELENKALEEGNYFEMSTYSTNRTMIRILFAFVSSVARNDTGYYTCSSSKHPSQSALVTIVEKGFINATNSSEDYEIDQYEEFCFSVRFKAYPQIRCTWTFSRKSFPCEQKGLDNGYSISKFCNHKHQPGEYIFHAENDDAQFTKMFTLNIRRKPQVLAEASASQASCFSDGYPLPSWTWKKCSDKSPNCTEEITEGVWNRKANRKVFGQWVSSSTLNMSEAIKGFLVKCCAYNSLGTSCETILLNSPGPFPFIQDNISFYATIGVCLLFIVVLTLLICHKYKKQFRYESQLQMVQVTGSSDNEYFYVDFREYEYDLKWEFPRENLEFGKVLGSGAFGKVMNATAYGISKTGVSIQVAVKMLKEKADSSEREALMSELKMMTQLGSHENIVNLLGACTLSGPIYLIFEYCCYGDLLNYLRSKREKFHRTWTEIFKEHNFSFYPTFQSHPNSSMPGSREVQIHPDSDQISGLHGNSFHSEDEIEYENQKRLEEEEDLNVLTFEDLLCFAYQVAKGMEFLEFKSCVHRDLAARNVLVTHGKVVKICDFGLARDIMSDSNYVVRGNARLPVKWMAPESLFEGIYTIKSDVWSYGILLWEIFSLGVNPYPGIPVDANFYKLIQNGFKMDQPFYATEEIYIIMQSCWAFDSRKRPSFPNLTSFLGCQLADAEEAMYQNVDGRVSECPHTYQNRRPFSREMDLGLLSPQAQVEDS

CC(C)(C)c1nc2c3ccc(F)cc3c3c(=O)[nH]ccc3c2[nH]1
inhibition [1]: inactive

Cc1ccc(F)c(NC(=O)Nc2ccc(-c3cccc4[nH]nc(N)c34)cc2)c1 [LINIFANIB]
Activity (MV4-11 [2]): inactive
Ratio IC50 [3]: 127
CI (MV4-11 [4]): 0.73
CI (MV4-11 [5]): 0.8
inhibition [6]: Active

C1=C/COCc2cc(ccc2OCCN2CCCC2)Nc2nccc(n2)-c2cccc(c2)COC/1 [PACRITINIB]
Activity [7]: Non-Toxic

Cc1cc(Nc2cc(N3CCN(C)CC3)nc(Sc3ccc(NC(=O)C4CC4)cc3)n2)n[nH]1
Activity (MV4-11 [8]): inactive

CCN(CC)CCNC(=O)c1c(C)[nH]c(/C=C2\C(=O)Nc3ccc(F)cc32)c1C
Activity (MV4-11 [2]): inactive
inhibition [6]: Active
